Test results reported in publication PMC5480654 (Cancer Growth and Metastasis, 2017).

Legend:
[1] = Biodistribution of I125-labeled peptides; type: in vivo, mouse
MDA-MB-231 cells [2] = type: in vivo, mouse; details: 15 mg/kg ip every other day
Summary of the method: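 Six-week-old female NSG mice, in groups of 4, received 2 × 10^6 cells (grown in RPMI with 5% FBS) into the fourth mammary fat pad. Tumors grew for 2 weeks before stapled peptide treatment began, given intraperitoneally every other day for 5 weeks, […]. Mice were then euthanized and the dissected tumors were weighed individually.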

[3] = Tolerability in treated NSG mice; type: in vivo, mouse
MDA-MB-231 cells [4] = experiment: Ki67 and CD31 staining of primary tumors; type: in vivo, mouse
WASF3 = details: in vitro; cited from earlier work
breast cancer cells = experiment: Cell proliferation in vitro; type: cell-based
[5] = Blood clearance of I125-labeled peptides; type: in vivo, mouse; details: calculated by the authors, stated in Discussion
Summary of the method: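 Peptides were iodinated with I125 on iodination beads (1 bead per 50 µg peptide): I125 was preincubated with the beads for 5 min, then peptide in PBS was added for 15 to 20 min. Free label was removed on 1K-cutoff filters, and labeling efficiency was checked by TLC (85% methanol). Dosing was i.v. via the tail vein, with blood drawn from the opposite vein at 5, 30, 60 min, 3 h and 24 h (3 animals). Blood was weighed, gamma-counted and expressed as activity/g to derive half-life.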

Substance: FAM-PEG3-LEK*TNS* LAKIIRQL (sidechain bridge or staple) [WAHM1]
- tumor uptake, WAHM1 compared with WANT3-v1 ([1]; I125-labeled Tyr-N-term versions, SPECT): significantly greater than for the WANT3-v1 peptide
- radioactivity per gram of tissue (gamma counting) ([1]; I125-labeled peptide, organs and tumor isolated after 72 h): significant uptake in tumors after 72 hours
- weight of the tumors at conclusion of treatment (MDA-MB-231 cells [2]; 5 weeks, vs control tumors): significant reduction
- number of surface tumor nodules on the lungs (MDA-MB-231 cells [2]; 5 weeks, vs vehicle control): significant reduction in the number of surface tumor nodules
- dissemination of tumor cells (bioluminescence imaging) (MDA-MB-231 cells [2]; after 5 weeks, vs DMSO vehicle): significant reduction in the observed extent of dissemination of tumor cells
- overall body weight at conclusion of treatment ([3]; 15 mg/kg ip every other day, 5 weeks): reduced
- morbidity at the higher dose ([3]; 30 mg/kg ip every other day, after 2 weeks, dose discontinued): significant morbidity and weight loss
- Ki67 staining of primary tumors (proliferation potential) (MDA-MB-231 cells [4]; WAHM1-treated vs control mice, printed as 25% vs 22%, no significant difference): 25%
- number and size of microvessels in the primary tumors (anti-CD31) (MDA-MB-231 cells [4]; after 5 weeks, vs vehicle alone): significant reduction after 5 weeks in the number and size of microvessels
- phosphoactivation of WASF3 (WASF3): suppresses phosphoactivation of WASF3
- effect on cell proliferation (breast cancer cells): does not affect cell proliferation
- retention time in the blood system [5]: ~ 30 minutes
